Most compounds without a hit are left out; they make up all but 1.3% or so of the library.
proCasp7 act: activates human procaspase-7, counter-screen for procaspase-3 activators. P55210. AID 463210. 330,000 compounds, 0.093% hits. recombinant procaspase-7, Ac-DEVD-pNA absorbance 405 nm; D23A/D198A/D206A triple mutant, cannot self-cleave; scale: DMSO 0, 5 µM enzyme 100. activation, % at 8.5 µM;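 active means percent activation above the screen-wide mean plus 3 SD, cut at about 25% in these data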
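Replicates: singlicate. Assay system: Procaspase-7 triple mutant (PC-7 D3A). Signal: 405 nm absorbance of p-nitroaniline. Times: 1 h preincubation, 2 h reaction. Buffer or medium: Zinc-free HEPES pH 7.4 with 300 mM NaCl, 0.01% Triton X-100. Also added: DEVD-pNA substrate. Benchmarks: DMSO wells as 0%, DMSO with 5 µM added PC-7 as 100%.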
GRK2 aptamer HTS: blocks RNA aptamer binding to human GRK2; bead flow cytometry, FAM-aptamer displacement from GRK2; 330,000 compounds, 0.59% hits; AID 488847; inhibition of aptamer binding, % at 10 µM; P25098;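 active means inhibition of aptamer binding above 40%, roughly 3 SD of noise, on plates passing a quality check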;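 further: median bead fluorescence of bound FAM aptamer so fluorescent compounds give negative values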
proCasp3 act: activates human procaspase-3; P42574; recombinant procaspase-3 D3A, Ac-DEVD-pNA absorbance 405 nm; activation, % at 8.5 µM; 330,000 compounds, 0.11% hits;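 active means activation above the mean of all tested compounds plus 3 SD, cut at about 21% in these data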
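Assay system – Procaspase-3 D3A mutant · Benchmarks – DMSO low control, extra-enzyme high control · Technique – 405 nm absorbance of p-nitroaniline, reads at 0 and 120 min · Doses – 8.5 µM nominal · Measure – % activation between DMSO and enzyme-spiked controls · Also added – Ac-DEVD-pNA chromogenic peptide substrate · Schedule – 1 h compound preincubation, 2 h substrate hydrolysis at 25 °C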
VLA-4 inh: inhibition in a human VLA-4 binding assay | VLA-4 expressing cells, ligand binding flow cytometry | 330,000 compounds, 0.2% hits | inhibition, % (about 7 µM as worked out from the volumes in the protocol) | AID 2557; in the data active means inhibition above about 50%
GASC-1 inh: human JMJD2C demethylase inhibition; 330,000 compounds, 0.069% hits; inhibition, % at 2.35 µM; GST-JMJD2C(1-420) H3K9me3 demethylation, DELFIA europium; Q9H3R0; AID 2099;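 active means more than half of a compound's replicate wells show inhibition beyond 50%, single wells judged on their own value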;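 further: signal counts dimethyl H3K9 product captured on neutravidin plate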
Hep lipid drop: modulators of hepatic lipid droplet formation; AML12 mouse hepatocytes, oleate lipid droplets, BODIPY imaging; inhibition, % at 6.5 µM; 240,000 compounds, 0.4% hits; AID 1656;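 active means lipid droplet intensity inhibited by at least 50%, with more than 500 cells counted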
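Test system: AML12 mouse liver cells; schedule: overnight exposure; technique: high-content imaging of BODIPY-stained droplets and DAPI nuclei; read-out: % inhibition of corrected integrated BODIPY droplet signal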
Large screens that a line does not name were inactive.

CN(Cc1c(F)cccc1Cl)C(=O)C1=CC=CN2CCS(=O)(=O)N=C12	none (no result: Hep lipid drop)
NC(=O)C(c1ccccc1)c1ccc(C(=O)c2ccccc2)cc1 (stereo unspecified)	none
NC(=O)CC(NC(=O)c1ccccc1)c1ccc(N2CCC(N3CCCC3)CC2)c([N+](=O)[O-])c1 (stereo unspecified)	none
COc1ccccc1-n1c(SCC(=O)N2CCCC2)nc2cccnc21	GASC-1 inh 61.5 (no result: Hep lipid drop)
C[C@@H]1CN([C@H](C)CO)C(=O)Cc2cc(NS(=O)(=O)c3cn(C)cn3)ccc2O[C@H]1CN(C)S(=O)(=O)c1ccc(Cl)cc1	none (no result: GASC-1 inh, Hep lipid drop)
O=C(Nc1ccc2c(c1)C(=O)OC2)c1ccc(Cl)cc1	none
COc1ccc(NC(=O)COC(=O)c2cc3c(s2)CCC3)cc1	GRK2 aptamer HTS 43 (no result: Hep lipid drop)
O=S(=O)(c1ccc(F)cc1)N1CCN(C(=S)NC2CC2)CC1	none (no result: Hep lipid drop)
CC(C)(C)[C@@H]1COC(=O)[C@@H](Cc2ccc(F)cc2)C/C=C\C[C@H](CC(=O)N(CCO)Cc2ccccc2)C(=O)N1	none (no result: Hep lipid drop)
CCOC(=O)c1c(S(=O)(=O)NCC(=O)N2CCN(c3cccc(OC)c3)CC2)c(C)n(C)c1C	none
CCOC(=O)c1cc(-c2ccccc2)sc1NC(=O)C(C)OC(=O)c1ccncc1 (stereo unspecified)	none
O=C(Nc1nc(-c2ccc(Cl)cc2Cl)cs1)C1CCCO1 (stereo unspecified)	Hep lipid drop 54
COc1ccc(CNC(=O)CCCCCn2c(SCC#N)nc3cc4c(cc3c2=O)OCO4)cc1	Hep lipid drop 56
CCCCOc1ccc(C(=O)Nc2ccc(N3CCN(C(C)=O)CC3)cc2)cc1	GASC-1 inh 61.2 (no result: Hep lipid drop)
CCCCn1c(/C=C/c2ccco2)nc2ccccc21	none
Cc1ccccc1-c1ccc(=O)n(CC(=O)Nc2ccc(N3CCOCC3)cc2)n1	GASC-1 inh 57 (no result: Hep lipid drop)
COc1cc(CC(=O)NCc2ccc3c(c2)OCO3)cc(OC)c1OC	none
Cc1ccc(N2CC(C(=O)Nc3ccc(S(=O)(=O)NCC4CCCO4)cc3)CC2=O)cc1C (stereo unspecified)	none
O=C1CN(c2ccccc2)C(=S)N1C(=O)c1ccc(Br)cc1	none
O=C(O)C1CCN(C(=O)c2ccc(Cl)cc2)CC1	none
O=C(CN1C(=O)COc2ccc(Cl)cc21)N1CCCCC1	none
COc1cccc(/C=N/Nc2nnc(C)n2N)c1O	none
COc1ccc(NC(=O)CCS(=O)(=O)c2ccccc2)c(OC)c1	none
COc1cccc(-c2nc(CS(=O)(=O)CC(=O)NCC(C)c3ccccc3)c(C)o2)c1 (stereo unspecified)	none
CC(C)(C)c1ccc(-c2nc(O)c(CC(=O)O)s2)cc1	GRK2 aptamer HTS 51.0
COc1ccc2cc3c(N)nn(C(=O)c4ccc(Cl)c([N+](=O)[O-])c4)c3nc2c1	GRK2 aptamer HTS 57
CCOC(=O)C1=C(COC(=O)COc2ccc(OCC)cc2)NC(=O)NC1C (stereo unspecified)	none (no result: Hep lipid drop)
O=C(NNC(=O)C1CC1)c1cc(Cl)nc2ccccc12	GRK2 aptamer HTS 75.0
CC(C)c1ccc(/C=C(\c2nc3ccccc3[nH]2)S(=O)(=O)c2ccccc2)cc1	Hep lipid drop 54.4
O=C(c1cccc(-n2cccc2)c1)N1CCN(S(=O)(=O)c2ccccc2)CC1	GRK2 aptamer HTS 81 (no result: Hep lipid drop)
O=C(CN1C(=O)C2C3C=CC(C3)C2C1=O)OCC(=O)c1ccc(Br)cc1 (stereo unspecified)	none
CCOc1ccc(CCNC(=O)c2cc3sccc3n2C)cc1OCC	Hep lipid drop 101
COc1ccccc1N1C(=N)S/C(=C\c2ccc(-c3ccccc3C(=O)O)o2)C1=O	GRK2 aptamer HTS 44.0
O=C(/C=C/c1ccc(Cl)cc1)N1CCN(Cc2ccccc2)CC1	GRK2 aptamer HTS 44.0 (no result: Hep lipid drop)
COc1ccc(NC(=O)C2CCCCN2N)cc1OCC(C)C (stereo unspecified)	GASC-1 inh 80
COc1ccc(-n2c(C)cc(/C=N/Nc3nnc(C)n3N)c2C)cc1	GASC-1 inh 68.3
O=C(O)c1ccc2c(c1)C(=O)N(CCC1=CCCCC1)C2=O	GASC-1 inh 101.5
COc1ccc(NC(=O)/C(C#N)=C/c2ccc(Br)o2)cc1	GRK2 aptamer HTS 67.0
Cc1ccc2oc(C(=O)N(C)Cc3ccc(C)o3)c(C)c2c1	none
Cc1ccc(S(=O)(=O)N2CCOC2CNC(=O)C(=O)NCCc2ccc(S(N)(=O)=O)cc2)cc1 (stereo unspecified)	GASC-1 inh 61
CC(=O)c1cc2c(cc1N(C(=O)Cn1nnc3ccccc31)C(C(=O)NCCC(C)C)c1cccnc1)OCO2 (stereo unspecified)	none
Cc1ccc(-n2nc(C)c3c(C)c(CCC(=O)O)c(C)nc32)cc1C	none (no result: Hep lipid drop)
CN1c2ccccc2C(O)=C(C(=S)Nc2ccc(Cl)cc2)S1(=O)=O	GRK2 aptamer HTS 61.0
CC(=O)NCCc1ccc(C(=O)CSc2nnc(C3CC3)n2C2CC2)cc1	none (no result: Hep lipid drop)
COc1ccc(NC(=O)c2nc3nccc(C)n3n2)cc1S(=O)(=O)N1CCOCC1	none (no result: Hep lipid drop)
CC(C)CN(C(=O)C1CCCO1)C1CCS(=O)(=O)C1 (stereo unspecified)	none (no result: Hep lipid drop)
Cc1ccc(C)n1-c1ccc(C(=O)O)cc1	GRK2 aptamer HTS 82.0 (no result: Hep lipid drop)
COCCNC(=O)c1c[nH]c2ccc(S(=O)(=O)N3CCc4ccccc43)cc2c1=O	none
COc1ccc(NC(=O)CCS(=O)(=O)c2ccc(OC)cc2)cc1	none
COc1ccc(/C=N\NC(=O)c2cc(O)c(O)c(O)c2)cc1COc1ccc(C(=O)OCC(C)C)cc1	none
CC(=O)N(C)C1=C(N2CCOCC2)C(=O)c2ccccc2C1=O	GASC-1 inh 98.7 (no result: Hep lipid drop)
COc1ccc(OC)c2sc(N(CCCN(C)C)C(=O)c3ccc(S(=O)(=O)N4CCc5ccccc5C4)cc3)nc12	VLA-4 inh 52.8 (no result: Hep lipid drop)
Cc1ccc(NC(=O)Nc2cc(Cl)ccc2C2COC(=O)C2=N)cc1 (stereo unspecified)	VLA-4 inh 55
CSc1ccc(/C=N/S(=O)(=O)c2ccccc2)cc1	none
Cc1cc2ccccn2c1C(=O)c1ccncc1	GASC-1 inh 69
O=c1c2[nH]c3ccccc3c2ncn1CCCn1ccnc1	none
O=C(CSc1nnc(CNC(=O)c2ccccc2F)o1)NCCc1ccccc1	GASC-1 inh 108
COc1cccc(C(C[N+](=O)[O-])c2c(C)[nH]n(-c3ccccc3)c2=O)c1 (stereo unspecified)	GASC-1 inh 68.9
O=C(OCc1ccc(F)cc1)c1cc(=O)c2ccccc2o1	none
CC(=O)c1cccc(OCC(=O)N(C)CC(=O)NCc2ccco2)c1	GRK2 aptamer HTS 86.0 (no result: Hep lipid drop)
COc1ccccc1CCNC(=O)Cn1c(=O)oc2ccccc21	none (no result: proCasp7 act, proCasp3 act)
O=C(Nc1nc2ccccc2[nH]1)C1CCN(C(=O)c2ccc(F)cc2)CC1	none (no result: Hep lipid drop)

From PubChem
